≈ marks a conversion by molar mass, not a printed value.
Tests used:
[1] = Inhibition of recombinant Plasmodium falciparum M1 aminopeptidase using H-Leu-NHMec as substrate preincubated for 10 mins followed by addition of substrate by spectrofluorimetric analysis
In short: (§1)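 E. coli-expressed enzymes, purified by Ni-NTA and size exclusion. Preincubation 10 min at 37°C with inhibitor: M1 in 100 mM Tris pH 8.0; M17 in 50 mM Tris pH 8.0, 2 mM CoCl2. Substrate H-Leu-NHMec kept below Km. Fluorescence ex 355/em 460 nm followed to steady-state velocity. Inhibitor range 500pM–500 μM. Ki from Dixon plots (1/V vs [I]).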

[2] = Inhibition of recombinant Plasmodium falciparum M17 aminopeptidase using H-Leu-NHMec as substrate preincubated for 10 mins followed by addition of substrate by spectrofluorimetric analysis; in short: as §1
[3] = system: Plasmodium falciparum; test: Antiparasitic activity against Plasmodium falciparum 3D7 assessed as growth inhibition after 72 hrs by DAPI staining-based confocal image analysis; assay type: functional, organism-based; settings: 3D7, 72 h
In short: (§2)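 Sorbitol-synchronised ring-stage parasites in human O+ erythrocytes at 2% parasitaemia, 0.3% haematocrit, incubated 72 h at 37 °C (5% CO2) with three-step log serial dilutions from 20 μM top, 0.4% DMSO final. Staining with DAPI/saponin/Triton X/EDTA in PBS, confocal imaging, parasite count.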

[4] = system: HEK293; test: Cytotoxicity against HEK293 cells assessed as cell viability after 72 hrs by resazurin assay; assay type: cell-based; settings: human, hek293, 72 h
In short: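 HEK293 cells in DMEM with 10% FCS, seeded at 2000 cells/well and left to adhere overnight. Compound dose response with top final 40 μM, 0.4% DMSO. Exposure 72 h at 37 °C, 5% CO2. Medium then replaced by 44 μM resazurin in serum-free DMEM for 4-6 h. Fluorescence read at ex/em 530/595 nm.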

[5] = system: Plasmodium falciparum; test: Antiparasitic activity against Plasmodium falciparum Dd2 assessed as growth inhibition after 72 hrs by DAPI staining-based confocal image analysis; assay type: functional, organism-based; settings: Dd2, 72 h; in short: as §2
[6] = system: Plasmodium falciparum; test: Antiparasitic activity against chloroquine/quinine/pyrimethamine/sulfadoxine/NITD609-resistant Plasmodium falciparum Dd2 clone 2 assessed as growth inhibition after 72 hrs by DAPI staining-based confocal image analysis; assay type: functional, organism-based; settings: Dd2, 72 h; in short: as §2
[7] = Intrinsic clearance in mouse liver microsomes assessed per mg of protein at 1 uM by LC/MS analysis; assay type: ADME; settings: read-out: CLH
In short: (§3)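 Human or mouse liver microsomes, 0.4 mg/mL protein in 0.1 M phosphate pH 7.4, with 1 µM compound at 37°C. Reactions started with an NADPH-regenerating system (NADP, glucose-6-phosphate, G6P dehydrogenase) plus MgCl2. Quenched with ice-cold acetonitrile at time points from 0 to 60 min. Parent compound remaining in supernatant measured by LC-MS.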

[8] = Kinetic solubility of compound in phosphate buffer at pH 6.5 by nephelometry; assay type: physicochemical; settings: read-out: Kinetic_solubility
In short: (§4)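 DMSO stock serially diluted and spiked into pH 6.5 phosphate buffer or 0.01 M HCl (about pH 2.0), final 1% DMSO. Solubility range determined by nephelometry.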

[9] = Half life in mouse liver microsomes at 1 uM by LC/MS analysis; assay type: ADME; in short: as §3
[10] = Intrinsic clearance in human liver microsomes assessed per mg of protein at 1 uM by LC/MS analysis; assay type: ADME; settings: read-out: CLH; in short: as §3
[11] = Partition coefficient, log D of the compound at pH 7.4 by HPLC method; assay type: physicochemical; settings: octanol/water
In short: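 LogD estimated by gradient HPLC (Lombardo-derived method). C18-type Hydro-RP column with 50 mM ammonium acetate pH 7.4 and an acetonitrile gradient of 0–100% over 13.5 min. UV detection at 220/254 nm. Retention compared with nine standards of shake-flask-determined partition coefficients.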

[12] = Kinetic solubility of compound in HCl at pH 2 by nephelometry; assay type: physicochemical; settings: read-out: Kinetic_solubility; in short: as §4
[13] = Apparent half life in human plasma incubated for 4 hrs by UPLC/MC analysis; assay type: ADME, cell-free; settings: read-out: t1/2(app)
In short: (§5)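 Pooled plasma (human n=3 donors; mouse from multiple animals), thawed and spiked to nominal 500 ng/mL test compound, final 0.2% DMSO and 0.4% acetonitrile (v/v). Incubated at 37°C, 4 h human or 6 h mouse. Duplicate samples taken at time points and snap-frozen. Quantified by UPLC/MS against matched-plasma standards. Half-life obtained by exponential decay fit of % remaining.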

[14] = Apparent half life in mouse plasma incubated for 6 hrs by UPLC/MC analysis; assay type: ADME, cell-free; settings: read-out: t1/2(app); in short: as §5
[15] = Half life in human liver microsomes at 1 uM by LC/MS analysis; assay type: ADME; in short: as §3

Question: For CC(C)(C)OC(=O)NC(C(=O)NO)c1ccc(-c2ccsc2)cc1 (configuration not stated), which Ki [1] is on record?
Answer: 20 µM

Question: What about the Ki [2] of the same molecule?
Answer: 0.064 µM

Question: With CC(C)(C)C(=O)NC(C(=O)NO)c1ccc(-c2ccccc2F)cc1 (configuration not stated) as the molecule, how does the IC50 [3] read?
Answer: 0.131 µM

Question: What about the Activity [4] of the same molecule?
Answer: Non-toxic

Question: And the Ki [1]?
Answer: 1.6 µM

Question: And the IC50 [5]?
Answer: 0.207 µM

Question: And the IC50 [6]?
Answer: 0.21 µM

Question: And the Ki [2]?
Answer: 0.012 µM

Question: Which Ki [1] does the source give for CC(C)(C)OC(=O)NC(C(=O)NO)c1ccc(-c2ccc(C(F)(F)F)cc2)cc1 (configuration not stated) here?
Answer: > 500 µM

Question: What about the Ki [2] of the same molecule?
Answer: 0.47 µM

Question: Which IC50 [3] does the source give for CC(C)(C)C(=O)NC(C(=O)NO)c1ccc(-c2ccccc2)cc1 (configuration not stated) here?
Answer: 0.096 µM

Question: What about the Activity [4] of the same molecule?
Answer: Non-toxic

Question: And the Ki [1]?
Answer: 1.6 µM

Question: What about the IC50 [5] of the same molecule?
Answer: 0.19 µM

Question: And the IC50 [6]?
Answer: 0.219 µM

Question: And the Ki [2]?
Answer: 0.007 µM

Question: With CC(C)(C)OC(=O)NC(C(=O)NO)c1ccc(-c2cc(F)c(F)c(F)c2)cc1 (configuration not stated) as the molecule, how does the Ki [1] read?
Answer: 19 µM

Question: And the Ki [2]?
Answer: 0.2 µM

Question: What does the source list for CC(C)(C)C(=O)NC(C(=O)NO)c1ccc(-c2ccc(F)cc2F)cc1 (configuration not stated)?
Answer: IC50 [3]: 0.109 µM; Activity [4]: Non-toxic; Ki [1]: 2.5 µM; IC50 [5]: 0.164 µM; IC50 [6]: 0.216 µM; Ki [2]: 0.0052 µM

Question: Which IC50 [3] does the source give for CC(C)(C)OC(=O)NC(C(=O)NO)c1ccc(-c2ccc(/C(N)=N/O)cc2)cc1 (configuration not stated) here?
Answer: 0.334 µM

Question: What about the Activity [4] of the same molecule?
Answer: Non-toxic

Question: What about the Ki [1] of the same molecule?
Answer: 0.4 µM

Question: And the Ki [2]?
Answer: 0.018 µM

Question: What does the source list for CC(C)(C)C(=O)NC(Cc1ccc(-c2ccccc2)cc1)C(=O)NO (configuration not stated)?
Answer: Ki [1]: 27 µM; Ki [2]: 0.65 µM

Question: What does the source list for CC(C)(C)C(=O)NC(C(=O)NO)c1ccc(-c2ccc(F)c(F)c2)cc1 (configuration not stated)?
Answer: IC50 [3]: 0.139 µM; Activity [4]: Non-toxic; Ki [1]: 1.4 µM; IC50 [5]: 0.17 µM; IC50 [6]: 0.195 µM; Ki [2]: 0.0064 µM

Question: With CC(C)(C)C(=O)NC(Cc1ccc(I)cc1)C(=O)NO (configuration not stated) as the molecule, how does the Ki [1] read?
Answer: 15 µM

Question: And the Ki [2]?
Answer: 0.016 µM

Question: What does the source list for CC(C)(C)C(=O)NC(C(=O)NO)c1ccc(-c2ccc(F)cc2)cc1 (configuration not stated)?
Answer: IC50 [3]: 0.126 µM; Activity [4]: Non-toxic; Ki [1]: 6.5 µM; IC50 [5]: 0.225 µM; IC50 [6]: 0.193 µM; Ki [2]: 0.033 µM

Question: With CC(C)(C)OC(=O)NC(C(=O)NO)c1ccc(Br)cc1 (configuration not stated) as the molecule, how does the IC50 [3] read?
Answer: 0.293 µM

Question: And the Activity [4]?
Answer: Non-toxic

Question: And the Ki [1]?
Answer: 0.027 µM

Question: And the Ki [2]?
Answer: 0.08 µM

Question: What does the source list for CC(C)(C)C(=O)NC(C(=O)NO)c1ccc(-c2c(F)c(F)c(F)c(F)c2F)cc1 (configuration not stated)?
Answer: IC50 [3]: 0.13 µM; Activity [4]: Non-toxic; Ki [1]: 1.8 µM; IC50 [5]: 0.461 µM; IC50 [6]: 0.408 µM; Ki [2]: 0.0084 µM

Question: For Cn1cc(-c2ccc(C(NC(=O)OC(C)(C)C)C(=O)NO)cc2)cn1 (configuration not stated), which IC50 [3] is on record?
Answer: 0.978 µM

Question: And the Activity [4]?
Answer: Non-toxic

Question: And the Ki [1]?
Answer: 1.9 µM

Question: What about the Ki [2] of the same molecule?
Answer: 0.056 µM

Question: Which IC50 [3] does the source give for CC(C)(C)C(=O)NC(C(=O)NO)c1ccc(-c2cc(F)c(F)c(F)c2)cc1 (configuration not stated) here?
Answer: 0.126 µM

Question: And the microsomal CLint at 1 µM [7]?
Answer: 25 µL/min/mg

Question: And the solubility kinetic [8]?
Answer: 12.5 µg/mL (≈ 32.9 µM)

Question: What about the Activity [4] of the same molecule?
Answer: Non-toxic

Question: What about the half-life at 1 µM [9] of the same molecule?
Answer: 1.15 h

Question: What about the Ki [1] of the same molecule?
Answer: 0.078 µM

Question: What about the IC50 [5] of the same molecule?
Answer: 0.189 µM

Question: What about the microsomal CLint at 1 µM [10] of the same molecule?
Answer: 8 µL/min/mg

Question: What about the logD [11] of the same molecule?
Answer: 3

Question: And the IC50 [6]?
Answer: 0.107 µM

Question: What about the solubility kinetic [12] of the same molecule?
Answer: 12.5 µg/mL (≈ 32.9 µM)

Question: What about the half-life [13] of the same molecule?
Answer: > 17 h

Question: What about the half-life [14] of the same molecule?
Answer: > 25 h

Question: And the Ki [2]?
Answer: 0.06 µM

Question: What about the half-life at 1 µM [15] of the same molecule?
Answer: 3.68 h

Question: Which IC50 [3] does the source give for CC(C)(C)C(=O)NC(C(=O)NO)c1ccc(-c2c(F)cccc2F)cc1 (configuration not stated) here?
Answer: 0.142 µM

Question: What about the Activity [4] of the same molecule?
Answer: Non-toxic

Question: What about the Ki [1] of the same molecule?
Answer: 4.8 µM

Question: And the IC50 [5]?
Answer: 0.251 µM

Question: What about the IC50 [6] of the same molecule?
Answer: 0.246 µM

Question: What about the Ki [2] of the same molecule?
Answer: 0.013 µM

Question: For CC(C)(C)OC(=O)NC(C(=O)NO)c1ccc(-c2cccc(C(F)(F)F)c2)cc1 (configuration not stated), which Ki [1] is on record?
Answer: 2.9 µM

Question: And the Ki [2]?
Answer: 0.14 µM

Question: With CC(C)(C)OC(=O)NC(Cc1ccc(I)cc1)C(=O)NO (configuration not stated) as the molecule, how does the Ki [1] read?
Answer: 4.3 µM

Question: And the Ki [2]?
Answer: 21 µM

Question: For CC(C)(C)C(=O)NC(C(=O)NO)c1ccc(F)cc1 (configuration not stated), which IC50 [3] is on record?
Answer: 1.53 µM

Question: What about the Activity [4] of the same molecule?
Answer: Non-toxic

Question: And the Ki [1]?
Answer: 4 µM

Question: What about the IC50 [5] of the same molecule?
Answer: 2.01 µM

Question: What about the IC50 [6] of the same molecule?
Answer: 2.09 µM

Question: What about the Ki [2] of the same molecule?
Answer: 0.029 µM

Question: Which IC50 [3] does the source give for CC(C)(C)C(=O)NC(C(=O)NO)c1ccc(-c2c(F)cc(F)cc2F)cc1 (configuration not stated) here?
Answer: 0.125 µM

Question: What about the Activity [4] of the same molecule?
Answer: Non-toxic

Question: And the Ki [1]?
Answer: 5.9 µM

Question: And the IC50 [5]?
Answer: 0.267 µM

Question: What about the IC50 [6] of the same molecule?
Answer: 0.45 µM

Question: What about the Ki [2] of the same molecule?
Answer: 0.0025 µM

Question: Which IC50 [5] does the source give for C[C@H]1[C@H](OC(=O)CCC(=O)O)O[C@@H]2O[C@@]3(C)CC[C@H]4[C@H](C)CC[C@@H]1[C@@]24OO3 [ARTESUNATE] here?
Answer: 0.0013 µM

Question: And the IC50 [6]?
Answer: 0.0009 µM

Reference: ChEMBL document CHEMBL3763022, “Potent dual inhibitors of Plasmodium falciparum M1 and M17 aminopeptidases through optimization of S1 pocket interactions” (Eur J Med Chem, 2016)
